We go through 17 compounds from publication PMC11628833 (Acta Pharmaceutica Sinica. B, 2024).

Molecules are shown by their SMILES.

In one assay the target is T1, human TLR7 (Homo sapiens, UniProt Q9NYK1).
T1 sequence (Q9NYK1 27-1049): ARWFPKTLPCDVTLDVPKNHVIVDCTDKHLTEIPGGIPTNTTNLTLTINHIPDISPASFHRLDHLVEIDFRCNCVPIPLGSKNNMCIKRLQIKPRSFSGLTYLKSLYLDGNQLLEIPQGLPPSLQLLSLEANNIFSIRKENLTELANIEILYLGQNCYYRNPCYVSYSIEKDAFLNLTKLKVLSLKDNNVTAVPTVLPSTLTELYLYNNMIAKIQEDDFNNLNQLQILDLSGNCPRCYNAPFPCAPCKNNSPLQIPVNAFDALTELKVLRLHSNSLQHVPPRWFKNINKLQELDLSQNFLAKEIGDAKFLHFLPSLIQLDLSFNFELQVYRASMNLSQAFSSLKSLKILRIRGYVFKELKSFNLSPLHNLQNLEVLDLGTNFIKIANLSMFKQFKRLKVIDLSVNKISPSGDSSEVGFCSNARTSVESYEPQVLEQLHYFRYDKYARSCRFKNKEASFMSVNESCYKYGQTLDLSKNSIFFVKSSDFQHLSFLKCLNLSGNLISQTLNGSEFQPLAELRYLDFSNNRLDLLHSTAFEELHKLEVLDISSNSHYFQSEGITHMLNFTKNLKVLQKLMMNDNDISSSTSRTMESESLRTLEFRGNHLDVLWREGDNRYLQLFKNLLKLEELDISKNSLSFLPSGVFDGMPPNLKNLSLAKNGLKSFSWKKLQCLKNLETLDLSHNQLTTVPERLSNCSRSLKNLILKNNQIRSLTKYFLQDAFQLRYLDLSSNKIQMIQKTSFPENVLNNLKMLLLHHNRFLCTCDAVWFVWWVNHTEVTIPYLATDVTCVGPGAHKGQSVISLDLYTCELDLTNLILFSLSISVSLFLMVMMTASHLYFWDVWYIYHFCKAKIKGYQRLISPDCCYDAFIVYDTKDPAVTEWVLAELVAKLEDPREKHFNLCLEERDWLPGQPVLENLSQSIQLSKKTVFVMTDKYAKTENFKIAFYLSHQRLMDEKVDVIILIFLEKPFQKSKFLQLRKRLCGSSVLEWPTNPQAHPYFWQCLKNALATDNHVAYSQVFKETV
Nature of the assay: SEAP reporter assay in HEK-Blue hTLR7 cells. It is filed as cell-based. The gist of the method: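 HEK-Blue hTLR7 cells (stable human TLR7 with SEAP reporter) were plated at 5 × 10^5 cells/mL in DMEM with 10% heat-inactivated FBS. They were treated with R848 and varying test compound concentrations at 37 °C for 20–24 h. Medium was mixed with QUANTI-Blue, incubated at 37 °C for about 30 min, and read at 620 nm. R848-only = 100% activation; untreated = 0%.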

The target of a further assay is T2, hTLR8 (Homo sapiens, UniProt Q9NR97).
T2 sequence (Q9NR97 27-1041): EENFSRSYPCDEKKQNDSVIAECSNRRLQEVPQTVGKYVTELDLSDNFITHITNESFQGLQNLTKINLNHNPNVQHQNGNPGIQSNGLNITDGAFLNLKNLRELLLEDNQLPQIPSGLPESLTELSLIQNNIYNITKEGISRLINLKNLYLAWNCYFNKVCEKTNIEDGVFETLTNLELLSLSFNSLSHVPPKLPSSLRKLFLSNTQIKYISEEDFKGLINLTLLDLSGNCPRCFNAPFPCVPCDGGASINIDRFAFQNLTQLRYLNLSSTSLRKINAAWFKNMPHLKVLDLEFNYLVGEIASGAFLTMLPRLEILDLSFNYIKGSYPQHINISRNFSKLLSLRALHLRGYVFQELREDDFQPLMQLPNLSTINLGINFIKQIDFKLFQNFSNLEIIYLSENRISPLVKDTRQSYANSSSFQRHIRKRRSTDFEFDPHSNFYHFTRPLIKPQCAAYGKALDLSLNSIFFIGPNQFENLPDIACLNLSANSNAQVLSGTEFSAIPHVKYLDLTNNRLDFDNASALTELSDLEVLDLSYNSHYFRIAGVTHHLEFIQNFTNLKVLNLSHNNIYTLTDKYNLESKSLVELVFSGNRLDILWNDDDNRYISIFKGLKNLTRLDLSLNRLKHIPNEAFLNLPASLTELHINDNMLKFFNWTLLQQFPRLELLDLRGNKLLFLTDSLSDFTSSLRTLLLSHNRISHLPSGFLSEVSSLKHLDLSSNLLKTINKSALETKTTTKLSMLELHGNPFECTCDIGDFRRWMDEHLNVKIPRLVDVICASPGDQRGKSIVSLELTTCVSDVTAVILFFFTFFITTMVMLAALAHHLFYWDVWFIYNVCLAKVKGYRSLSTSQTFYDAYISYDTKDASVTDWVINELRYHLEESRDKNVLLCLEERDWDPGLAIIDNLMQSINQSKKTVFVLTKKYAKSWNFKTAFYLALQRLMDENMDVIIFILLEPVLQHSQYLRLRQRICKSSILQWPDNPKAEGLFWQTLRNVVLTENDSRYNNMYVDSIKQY
In words: SEAP reporter assay in HEK-Blue hTLR8 cells. It is filed as cell-based.

Another assay relates to MRL/lpr mice. In words: MRL/lpr mice SLE model. The class given is in vivo, mouse. The note with it: female MRL/lpr mice, S14 50 mg/kg oral once daily; vs placebo. The gist of the method:
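Mice were 14-week-old female MRL/lpr, randomized by body weight, n = 12/group, treated 4 weeks. Oral test compound in 10% w/v PEG-400/1,3-propanediol/water (55:20:25): 100 mg/kg twice daily, or a second compound at 50 mg/kg once daily. Controls: hydroxychloroquine 100 mg/kg daily in saline; saline placebo. Weekly: survival, body weight, skin lesions, and fundus-vein plasma for ANA/anti-dsDNA ELISA. Endpoint: spleen weight and H&E kidney histology.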

Assay [1] has as its system IL-8 mRNA (TLR7 downstream). In words: RT-PCR analysis of IL-8 mRNA in R848 treated HEK-Blue TLR7 cells. The note with it: 2 μg/mL R848 treated HEK-Blue TLR7 cells. It is filed as cell-based, human. The gist of the method:
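HEK-Blue TLR7 cells were seeded at 1 × 10^6 cells/well for 24 h, then switched to serum-free medium. They were treated ± R848 with various test compound concentrations for 16 h at 37 °C. IL-8 mRNA was quantified by RT-PCR using the ΔΔCt method, with GAPDH as reference and normalization to untreated cells.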

The target in assay [2] is T3, TLR7 extracellular domain (Macaca mulatta, UniProt B3Y653, N167Q/N389Q/N488Q/N799Q, form not given).
T3 sequence (B3Y653 27-839 N167Q/N389Q/N488Q/N799Q): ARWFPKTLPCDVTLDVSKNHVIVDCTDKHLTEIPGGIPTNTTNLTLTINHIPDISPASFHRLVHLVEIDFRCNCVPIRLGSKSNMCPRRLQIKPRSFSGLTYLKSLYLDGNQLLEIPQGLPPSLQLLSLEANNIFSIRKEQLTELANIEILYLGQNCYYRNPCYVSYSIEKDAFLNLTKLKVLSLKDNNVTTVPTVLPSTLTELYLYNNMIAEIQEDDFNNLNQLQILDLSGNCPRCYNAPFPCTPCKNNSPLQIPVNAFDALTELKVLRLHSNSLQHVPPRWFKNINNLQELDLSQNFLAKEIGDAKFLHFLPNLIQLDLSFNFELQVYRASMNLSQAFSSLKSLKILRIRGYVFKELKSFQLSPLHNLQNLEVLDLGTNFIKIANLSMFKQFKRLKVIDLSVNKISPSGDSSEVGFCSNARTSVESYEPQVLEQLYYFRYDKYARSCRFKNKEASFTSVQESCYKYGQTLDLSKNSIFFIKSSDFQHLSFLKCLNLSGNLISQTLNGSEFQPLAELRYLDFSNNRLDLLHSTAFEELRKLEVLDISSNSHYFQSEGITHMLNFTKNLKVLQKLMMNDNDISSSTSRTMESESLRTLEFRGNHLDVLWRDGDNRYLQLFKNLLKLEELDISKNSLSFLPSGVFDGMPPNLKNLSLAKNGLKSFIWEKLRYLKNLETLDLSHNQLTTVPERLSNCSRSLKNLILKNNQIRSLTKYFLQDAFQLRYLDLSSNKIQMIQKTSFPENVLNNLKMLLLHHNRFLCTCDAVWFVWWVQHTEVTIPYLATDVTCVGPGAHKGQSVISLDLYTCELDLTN
In words: ITC titration to TLR7 recombinant protein. It is filed as binding, Monkey (Macaca mulatta). A digest of the protocol:
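Titrations used the same purified rhesus TLR7 ectodomain, at 298 K in citrate/NaOH pH 4.8, 150 mmol/L NaCl. Syringe held 1 mmol/L test compound or loxoribine; cell held TLR7, with or without the other ligand pre-added. Each run was one small injection followed by 18 injections at 180 s intervals. Kd and ΔH obtained by single-site binding model fitting.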

The mark [3] stands for this setting: 1 mmol/L loxoribine into 50 μmol/L TLR7, absence of TH-407b.

For `O=C(c1cccs1)N1CCN(c2ccc([N+](=O)[O-])c3ncccc23)CC1` [Compound S12], the IC50 was 2.12 ± 0.58 µM against human TLR7 and 0.06 ± 0.03 µM against hTLR8.
Taken in the same sequence, the figures for `COc1ccccc1C(=O)N1CCN(c2ccc([N+](=O)[O-])c3ncccc23)CC1` [Compound S10] were 3.06 ± 2.72 µM and 0.06 ± 0.01 µM.
On to `O=C(c1ccncc1)N1CCN(c2ccc([N+](=O)[O-])c3ncccc23)CC1` [Compound S14], for which, in the assay on MRL/lpr mice, the “ANA and anti-ds-DNA antibody levels” value is “no significant alterations”; the glomerular diameter entry is “no significant alterations”; the skin lesion severity entry was “no significant alterations”; the spleen index entry was “no significant alterations”. Besides, the survival rate result with MRL/lpr mice is “notably lower than the placebo group”. At human TLR7, half-maximal inhibition (IC50) was put at 3 ± 0.37 µM. Half-maximal inhibition on hTLR8 (IC50) required 0.06 ± 0.01 µM.
On to `Cc1ccc(C(=O)N2CCN(c3ccc([N+](=O)[O-])c4ncccc34)CC2)cc1` [Compound S2], for which the IC50 at human TLR7 is 0.86 ± 0.39 µM; on hTLR8, 0.11 ± 0.04 µM.
In the same order, the values of `O=C(c1ccc(Br)cc1)N1CCN(c2ccc([N+](=O)[O-])c3ncccc23)CC1` [Compound S8] are 0.97 ± 1.23 µM and 0.14 ± 0.17 µM.
As to `O=C(c1ccccc1)N1CCN(c2ccc([N+](=O)[O-])c3ncccc23)CC1` [Compound S6], the IC50 stood at 1.07 ± 0.42 µM on human TLR7 and 0.1 ± 0.07 µM on hTLR8.
In the case of `O=[N+]([O-])c1ccc(-c2ccc(CO)cc2)c2cccnc12` [Compound S16], the IC50 against human TLR7 was 0.66 ± 0.13 µM; against hTLR8, 1.3 ± 0.03 µM.
In the same order, the values of `O=C(c1ccc(F)cc1)N1CCN(c2ccc([N+](=O)[O-])c3ncccc23)CC1` [Compound S7] are 1.15 ± 0.16 µM and 0.1 ± 0.05 µM.
Taken in the same sequence, the figures for `COc1ccc(C(=O)N2CCN(c3ccc([N+](=O)[O-])c4ncccc34)CC2)c(OC)c1` [Compound S11] were 0.41 ± 0.33 µM and 0.06 ± 0.03 µM.
In the same order, the values of `COc1cccc(C(=O)N2CCN(c3ccc([N+](=O)[O-])c4ncccc34)CC2)c1` [Compound S9] are 1.28 ± 1.05 µM and 0.08 ± 0.03 µM.
Regarding `O=[N+]([O-])c1ccc(-c2ccc(O)cc2)c2cccnc12` [Compound S15], the IC50 on human TLR7 and against hTLR8 was 0.02 ± 0.01 µM in each case.
On to `COc1ccc(C(=O)N2CCN(c3ccc([N+](=O)[O-])c4cccnc34)CC2)cc1` [Compound S24], for which the “IL-8 mRNA level” value in assay [1] is “inactive”.
`O=C(c1ccco1)N1CCN(c2ccc([N+](=O)[O-])c3ncccc23)CC1` [Compound S13]: the IC50 against human TLR7 came to 0.53 ± 0.11 µM; at hTLR8 it was 0.1 ± 0.01 µM.
On hTLR8, `COc1ccc(C(=O)N2CCN(c3ccc(N)c4ncccc34)CC2)cc1` [Compound S21] came in with an IC50 of 0.82 ± 0.04 µM.
Take `C=CCn1c(=O)n([C@@H]2O[C@H](CO)[C@@H](O)[C@H]2O)c2nc(N)[nH]c(=O)c21` [loxoribine]: in assay [2] (setting [3]), the Kd is 4.4 µM and the ΔH is -5.828 kcal/mol. The “heat change upon titration” value in assay [2] (loxoribine into TLR7 in the presence of pre-mixed 500 μmol/L TH-407b) was “completely obliterated”.
As for `COc1ccc(C(=O)N2CCN(c3ccc([N+](=O)[O-])c4ncccc34)CC2)cc1` [Compound S4], the figures for the IC50 against human TLR7 and against hTLR8 were 0.53 ± 0.09 µM and 0.07 ± 0.01 µM, respectively.
As to `O=C(c1ccc([N+](=O)[O-])cc1)N1CCN(c2ccc([N+](=O)[O-])c3ncccc23)CC1` [Compound S5], the results for the IC50 against human TLR7 and on hTLR8 were 0.64 ± 0.21 µM and 0.15 ± 0.04 µM, respectively.
